Data from publication PMC7931189 (ACS Omega, 2021).
Entries after “also recorded” stand apart in the source; their conditions may differ.

What was measured:
[1] = test system: human colorectal carcinoma cells (HCT-116); assay: Antiproliferative activity by the MTT assay, HCT-116; type: cell-based; details: for IC50: Homo sapiens, HCT-116, 48 h, read-out: IC50 HCT-116; for inhibitory action on HCT-116 cells: MTT, 48 h post treatment, result in words
In short: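 HCT-116 cells grown in DMEM with L-glutamine, fetal bovine serum, selenium chloride and penicillin-streptomycin; exposed to test compound at 0.06–0.7 mg/mL for 48 h, untreated wells as control. MTT (5.0 mg/mL) added for 4 h, then DMSO; absorbance read at 570 nm. Percent viability calculated relative to control; one-way ANOVA with Student's t-test for p-values.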

HCT-116 cells = assay: Nuclear DNA staining; type: cell-based, human; details: 0.1 mg/mL, 48 h, compared to nontreated control
In short: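 HCT-116 cells exposed to test compound at 0.1 mg/mL for 48 h alongside untreated controls. Cells then fixed in 4% paraformaldehyde, permeabilised with Triton X-100 in PBS and stained with DAPI. Nuclei imaged by confocal scanning microscopy at 200× magnification and scored for loss of staining, condensation and disintegration.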

SMILES	IC50 [1] [µM]	inhibitory action on HCT-116 cells [1]	nuclear staining / nuclear disintegration of DAPI stained HCT-116 cells (HCT-116 cells)
CC(C)(C(=O)NN)C(O)c1ccc(Cl)cc1 (stereo not shown) [compound 2, 3-(4-chlorophenyl)-3-hydroxy-2,2-dimethylpropanehydrazide]	1650 ± 60	showed inhibitory activities	
CC(C)(C(=O)O)C(O)c1ccc(Cl)cc1 (stereo not shown) [compound 1, 3-(4-chlorophenyl)-3-hydroxy-2,2-dimethylpropanoic acid]	1270 ± 40	showed inhibitory activities	
CN(C)c1ccc(C=NNC(=O)C(C)(C)C(O)c2ccc(Cl)cc2)cc1 (stereo not shown) [compound 3, 3-(4-chlorophenyl)-N′-(4-(dimethylamino)benzylidene)-3-hydroxy-2,2-dimethylpropanehydrazide]	267 ± 30	showed inhibitory activities	significant loss (arrows) of staining; also recorded: significant loss of nuclear staining
